Data on 7 molecules can be found in publication PMC12521504 (Communications Biology, 2025).

Read-outs that look alike come from different tables or passages of the source.

Assay [1] has as its target T1, mouse ACE (mACE) (Mus musculus, UniProt P09470).
T1 sequence (P09470 35-1312): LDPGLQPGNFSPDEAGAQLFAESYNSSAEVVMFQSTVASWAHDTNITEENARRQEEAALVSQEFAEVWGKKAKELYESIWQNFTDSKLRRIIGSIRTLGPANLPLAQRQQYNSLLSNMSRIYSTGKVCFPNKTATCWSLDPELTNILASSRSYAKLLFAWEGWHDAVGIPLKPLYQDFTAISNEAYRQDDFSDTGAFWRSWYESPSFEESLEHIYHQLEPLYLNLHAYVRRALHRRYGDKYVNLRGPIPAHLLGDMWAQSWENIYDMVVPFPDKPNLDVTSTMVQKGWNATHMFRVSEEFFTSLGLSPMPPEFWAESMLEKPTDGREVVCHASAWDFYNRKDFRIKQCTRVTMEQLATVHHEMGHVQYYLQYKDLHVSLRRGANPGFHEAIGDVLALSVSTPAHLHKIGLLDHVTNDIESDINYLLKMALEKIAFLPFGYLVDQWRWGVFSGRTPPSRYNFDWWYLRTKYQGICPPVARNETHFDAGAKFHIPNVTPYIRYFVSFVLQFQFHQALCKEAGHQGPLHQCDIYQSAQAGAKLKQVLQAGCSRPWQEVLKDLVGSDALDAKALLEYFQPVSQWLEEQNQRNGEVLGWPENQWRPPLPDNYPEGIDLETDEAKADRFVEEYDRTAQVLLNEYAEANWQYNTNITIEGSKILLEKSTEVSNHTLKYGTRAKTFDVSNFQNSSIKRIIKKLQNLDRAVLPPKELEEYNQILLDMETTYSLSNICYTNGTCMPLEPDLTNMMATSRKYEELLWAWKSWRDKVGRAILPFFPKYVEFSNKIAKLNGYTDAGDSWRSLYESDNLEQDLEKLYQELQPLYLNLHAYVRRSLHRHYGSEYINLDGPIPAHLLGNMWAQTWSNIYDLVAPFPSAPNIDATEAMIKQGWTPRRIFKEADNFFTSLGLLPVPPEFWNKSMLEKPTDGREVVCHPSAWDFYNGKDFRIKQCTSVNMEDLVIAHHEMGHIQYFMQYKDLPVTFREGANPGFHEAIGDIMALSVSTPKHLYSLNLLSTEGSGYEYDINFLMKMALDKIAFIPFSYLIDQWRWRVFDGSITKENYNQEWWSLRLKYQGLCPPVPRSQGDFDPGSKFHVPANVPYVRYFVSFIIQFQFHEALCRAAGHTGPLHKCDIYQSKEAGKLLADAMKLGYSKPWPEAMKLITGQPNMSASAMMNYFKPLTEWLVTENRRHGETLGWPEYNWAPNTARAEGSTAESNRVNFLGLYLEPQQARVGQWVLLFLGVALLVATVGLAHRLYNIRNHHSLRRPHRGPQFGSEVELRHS
Description: Fluorescence-based ACE enzymatic assay with Mca-[…]. The class given is biochemical.

Assay [2] has as its system male ICR-CD1 mice. Description: Formalin induced paw licking/lifting test. It is filed as in vivo, mouse. Particulars: 2% formalin.
For assay [3], the system named is male ICR-CD1 mice. Description: Hot plate assay. To be noted: 15 min. It is filed as in vivo, mouse. The method, boiled down: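 Male ICR-CD1 mice, 8 weeks old (n = 6–15/group), received compound i.c.v. (10 µl, 100 µg/mouse) under isoflurane, alone or with MERF (50 µg/mouse). Mice were placed on a glass platform preheated to 55 °C. Latency to shake, lick or lift the hind paw, or to jump, was timed at set points, with a 60 s cut-off. Results are %MPE = (Test−Baseline)/(60−Baseline) × 100.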

In assay [4] the target is T2, N-domain of mACE (Mus musculus, UniProt P09470).
T2 sequence (P09470 35-1312): T1 sequence (P09470 35-1312)
Description: ACE N-domain specific enzymatic assay with Abz-SDK. It is filed as biochemical.

Assay [5] deals with male ICR-CD1 mice. Description: Tail-flick assay. It is filed as in vivo, mouse. Particulars: for %MPE (group mean): 15 min. The gist of the method: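 Radiant-heat tail-flick in 8-week male ICR-CD1 mice (n = 6–15/group). Beam was calibrated to a 2–4 s baseline, tail tip placed 20–30 mm from the source, cut-off 10 s. Compound was given i.c.v. under isoflurane at 100 µg/mouse (also 75 µg/mouse), alone or with MERF (50 µg/mouse). […] Results are %MPE relative to pre-treatment baseline.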
Background: Thermal pain tests record how soon the animal reacts.

Assay [6] concerns the target T3, C-domain of mACE (Mus musculus, UniProt P09470).
T3 sequence (P09470 35-1312): T1 sequence (P09470 35-1312)
Description: ACE C-domain specific enzymatic assay with Abz-LFK. It is filed as biochemical.

The subject of assay [7] is male ICR-CD1 mice. Description: Acetic acid induced writhing test. It is filed as in vivo, mouse. Particulars: for effect of naloxone on analgesia of systemic (i.p.) compound: naloxone 5 mg/kg s.c.
In assay [8] the target is T1, mouse ACE (mACE). Description: Secondary LC-MS/MS ACE inhibition assay. The class given is biochemical.
Assay [9] deals with extracellular MERF, Met-enkephalin and Leu-enkephalin levels. The class given is cell-based, mouse. Particulars: thiorphan 10 μM, raloxifene 500 μM.
Where [10] appears, read: 100 µg/animal i.c.v. + naloxone 5 mg/kg s.c.
Where [11] appears, read: 100 µg/animal i.c.v., late phase.
Setting [12] is: compound 100 μg/mouse + MERF i.c.v.
The mark [13] stands for this setting: compound 100 μg/mouse i.c.v. alone.
[14] abbreviates: compound 100 μg/mouse + MERF 50 μg/mouse i.c.v.
The mark [15] stands for this setting: 100 µg/animal i.c.v., 1% acetic acid i.p., 30 min.

Turning to `Cl.O=C(O)C1CCCN(CCC=C(c2ccccc2)c2ccccc2)C1` (stereo not shown) [SKF 89976A hydrochloride], in [1], the “confirmation of HTS findings in dose-response studies” value is “did not confirm the HTS findings”.
On to `O=C(c1ccc(OCCN2CCCCC2)cc1)c1c(-c2ccc(O)cc2)sc2cc(O)ccc12` [Raloxifene, raloxifene], for which the “paw licking/lifting duration, Phase I” value in assay [2] (setting [10]) is on record as 69.75 s; in assay [2] (100 µg/animal i.c.v., 0–5 min), 10 s. In addition, the “paw licking/lifting duration, Phase II” value in [2] (setting [10]) came out at 9.25 s; in assay [2] (setting [11]), 2 s. In addition, the “%MPE (group mean)” value in [3] (setting [12]) amounted to 25.89%; in assay [3] (setting [13]), 5.52%; in assay [5] (setting [14]), 34.28%; in assay [5] (setting [13]) it was 13.33%. In addition, the Ki was 180 µM in assay [4] and 30 µM in assay [6]. Moreover, the IC50 was found to be 320 µM in assay [4] (read-out: IC50 N-domain, 40 µM Abz-SDK(Dnp)P-OH, 35 nM mACE); 140 µM in assay [6]; 102 ± 13.2 µM in assay [1]. In addition, the “writhings (group mean)” value in [7] (100 µg/animal i.c.v. + naloxone 5 mg/kg s.c., 1% acetic acid) was 78.75; in assay [7] (setting [15]), 51.8. Also, the “effect of naloxone on analgesia of systemic (i.p.) compound” value in assay [7] was “naloxone failed to reverse the analgesic effect”.
On to `O=C(O)CNC(=O)C(CS)Cc1ccccc1` (stereo not shown) [Thiorphan, thiorphan], for which the half-inhibitory concentration (IC50) in assay [8] worked out at 3.51 ± 0.37 µM; in assay [4], 1.3 ± 0.08 µM; in assay [6], 0.77 ± 0.046 µM; in assay [1] it was 2.36 ± 0.42 µM. Besides, the “%MPE (group mean)” value came to 36.48% in [3] (setting [12]), 13.83% in assay [3] (setting [13]), 40.32% in assay [5] (setting [14]) and 22.45% in [5] (setting [13]). The “effect on Met- and Leu-enkephalin levels” value in assay [9] is “affected the levels of Met- and Leu-enkephalins”. The Ki in assay [4] is 0.71 ± 0.045 µM; in [6], 0.17 ± 0.01 µM. Also, the C/N selectivity factor in [6] (N-domain versus C-domain) was 4.2.
`O=C(O)c1nn(Cc2ccc(Cl)cc2Cl)c2ccccc12` [Lonidamine, lonidamine]: the “confirmation of HTS findings in dose-response studies” value in assay [1] is recorded as “did not confirm the HTS findings”.
In the case of `C=CCN1CC[C@]23c4c5ccc(O)c4O[C@H]2C(=O)CC[C@@]3(O)[C@H]1C5` [Naloxone, naloxone], the “analgesia of naloxone itself” value in assay [5] (5 mg/kg s.c.) was “unable to induce analgesia”.
With Met-enkephalin-Arg-Phe [MERF], the “%MPE (group mean)” value in assay [5] (MERF 50 μg/mouse i.c.v. alone) was 6.27%.
With `C[C@H](CS)C(=O)N1CCC[C@H]1C(=O)O` [Captopril, captopril], the “paw licking/lifting duration, Phase I” value in assay [2] (setting [10]) amounted to 73.5 s; in assay [2] (100 µg/animal i.c.v., 0–5 min) it was 16.5 s. Besides, the “paw licking/lifting duration, Phase II” value in [2] (setting [10]) is on record as 16.25 s; in assay [2] (setting [11]) it was 15 s. Moreover, the “%MPE (group mean)” value is 51.30% in [3] (setting [12]), 10.32% in [3] (setting [13]), 68.31% in assay [5] (setting [14]) and 21.68% in assay [5] (setting [13]). Moreover, the “writhings (group mean)” value turned out to be 48 in [7] (setting [15]) and 57.66 in assay [7] (50 mg/kg i.p., 1% acetic acid). The “effect of naloxone on analgesia of systemic (i.p.) compound” value in [7] was “reversed by systemic naloxone”.

Broadly, the Ki is a dissociation constant, usually derived from enzyme kinetics or from competition with a known ligand. Broadly, the IC50 is the midpoint of a concentration-inhibition curve.
